ChEMBL document CHEMBL3046604, “Synthesis and fungistatic activity of new groups of 2,4-dihydroxythiobenzoyl derivatives against phytopathogenic fungi” (J Agric Food Chem, 2003)

Assays:
[1] = test system: Blumeria graminis; test: Fungistatic activity against Blumeria graminis infested wheat seedling assessed as inhibition of fungal infection at 1000 ug/ml applied as spray after 7 to 14 days under green house conditions relative to control; assay type: functional
Summary of the method: (§1)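 Greenhouse test on healthy wheat seedlings with Erysiphe graminis. At the well-developed first-leaf stage, plants were sprayed with compound solution at 1000 or 500 µg/mL, 10 mL of solution per treatment, with three repeats in 9 cm paraffin cups.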

[2] = test system: Alternaria alternata; test: Fungistatic activity against Alternaria alternata assessed as mycelial growth inhibition at 20 ug/ml after 4 to 8 days relative to control; assay type: functional; conditions: read-out: GI
Summary of the method: (§2)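 Compound solutions or suspensions were diluted into PDA agar to final 200 or 20 µg/mL and poured into Petri dishes. Once the agar set, mycelium-covered agar disks of the fungus were placed at three sites on the surface. Linear colony growth was measured after 4-8 days, depending on the culture. Inhibition J = [(C − T)/C] × 100 versus untreated control, reported on a four-degree scale.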

[3] = test system: Phytophthora cactorum; test: Fungistatic activity against Phytophthora cactorum assessed as mycelial growth inhibition at 200 ug/ml after 4 to 8 days relative to control; assay type: functional; conditions: read-out: GI; summary of the method: as §2
[4] = test system: Alternaria alternata; test: Fungistatic activity against Alternaria alternata assessed as mycelial growth inhibition at 200 ug/ml after 4 to 8 days relative to control; assay type: functional; conditions: read-out: GI; summary of the method: as §2
[5] = test system: Fusarium culmorum; test: Fungistatic activity against Fusarium culmorum assessed as mycelial growth inhibition at 200 ug/ml after 4 to 8 days relative to control; assay type: functional; conditions: read-out: GI; summary of the method: as §2
[6] = test system: Botrytis cinerea; test: Fungistatic activity against Botryotinia fuckeliana assessed as mycelial growth inhibition at 200 ug/ml after 4 to 8 days relative to control; assay type: functional; conditions: read-out: GI; summary of the method: as §2
[7] = test system: Phytophthora cactorum; test: Fungistatic activity against Phytophthora cactorum assessed as mycelial growth inhibition at 20 ug/ml after 4 to 8 days relative to control; assay type: functional; conditions: read-out: GI; summary of the method: as §2
[8] = test system: Fusarium culmorum; test: Fungistatic activity against Fusarium culmorum assessed as mycelial growth inhibition at 20 ug/ml after 4 to 8 days relative to control; assay type: functional; conditions: read-out: GI; summary of the method: as §2
[9] = test system: Botrytis cinerea; test: Fungistatic activity against Botryotinia fuckeliana assessed as mycelial growth inhibition at 20 ug/ml after 4 to 8 days relative to control; assay type: functional; conditions: read-out: GI; summary of the method: as §2
[10] = test system: Rhizoctonia solani; test: Fungistatic activity against Rhizoctonia solani assessed as mycelial growth inhibition at 20 ug/ml after 4 to 8 days relative to control; assay type: functional; conditions: read-out: GI; summary of the method: as §2
[11] = test system: Blumeria graminis; test: Fungistatic activity against Blumeria graminis infested wheat seedling assessed as inhibition of fungal infection at 500 ug/ml applied as spray after 7 to 14 days under green house conditions relative to control; assay type: functional; summary of the method: as §1
[12] = Lipophilicity, log K of the compound in methanol-water mixture by HPLC; assay type: physicochemical
Summary of the method: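 Reversed-phase HPLC on a Hypersil BDS C18 column (5 µm, 150 × 4.6 mm) with UV detection at 320 nm. Samples were dissolved in methanol. Mobile phase was methanol at varying volume fractions in 10 mM acetate buffer pH 4, run at 1 mL/min and room temperature. Dead time was taken from injection of acetone dissolved in water.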

[13] = test system: Rhizoctonia solani; test: Fungistatic activity against Rhizoctonia solani assessed as mycelial growth inhibition at 200 ug/ml after 4 to 8 days relative to control; assay type: functional; conditions: read-out: GI; summary of the method: as §2

Row | log K [12] | Compound | inhibition at 1000 µg/mL [1] [%] | inhibition of growth at 20 µg/mL [2] [%] | inhibition of growth at 200 µg/mL [3] [%] | inhibition of growth at 200 µg/mL [4] [%] | inhibition of growth at 200 µg/mL [5] [%] | inhibition of growth at 200 µg/mL [6] [%] | inhibition of growth at 20 µg/mL [7] [%] | inhibition of growth at 20 µg/mL [8] [%] | inhibition of growth at 20 µg/mL [9] [%] | inhibition of growth at 20 µg/mL [10] [%] | inhibition at 500 µg/mL [11] [%] | inhibition of growth at 200 µg/mL [13] [%]
1 | 0.642 | Oc1ccc(C(=S)NN=C(c2ccccc2)c2ccccc2)c(O)c1 | 21 | 0 | 41 | 41 | 0 | 0 | 0 | 0 | 0 | 0 | 0 | 0
2 | 0.232 | Oc1ccc(C(=S)NN=C2c3ccccc3-c3ccccc32)c(O)c1 | 0 | 0 | 41 | 41 | 0 | 21 | 0 | 0 | 0 | 0 | 0 | 0
3 | 0.118 | Oc1ccc(C(=S)Nc2ccccc2-c2ccccc2)c(O)c1 | 21 | 0 | 81 | 61 | 61 | 61 | 41 | 0 | 0 | 0 | 0 | 61

More lines, now with the values behind:

Row | Compound | log K [12] | inhibition at 1000 µg/mL [1] [%] | inhibition of growth at 20 µg/mL [2] [%] | inhibition of growth at 200 µg/mL [3] [%] | inhibition of growth at 200 µg/mL [4] [%] | inhibition of growth at 200 µg/mL [5] [%] | inhibition of growth at 200 µg/mL [6] [%] | inhibition of growth at 20 µg/mL [7] [%] | inhibition of growth at 20 µg/mL [8] [%] | inhibition of growth at 20 µg/mL [9] [%] | inhibition of growth at 20 µg/mL [10] [%] | inhibition at 500 µg/mL [11] [%] | inhibition of growth at 200 µg/mL [13] [%]
4 | Oc1ccc(C(=S)n2c(Cl)nc3ccccc32)c(O)c1 | 0.378 | 41 | 21 | 81 | 81 | 81 | 81 | 21 | 0 | 0 | 21 | 0 | 81
5 | CC(C)(C)c1nnc(NC(=S)c2ccc(O)cc2O)s1 | -0.131 | 21 | 0 | 0 | 0 | 0 | 0 | 0 | 0 | 0 | 0 | 0 | 0
6 | O=C(OC/C=C/c1ccccc1)c1ccccc1NC(=S)c1ccc(O)cc1O | 0.488 | 21 | 41 | 81 | 61 | 81 | 61 | 41 | 41 | 21 | 21 | 21 | 81
